This passage reports IC50 results from ChEMBL document CHEMBL1124160, “Synthetic aci-reductones: 3,4-dihydroxy-2H-1-benzopyran-2-ones and their cis- and trans-4a,5,6,7,8,8a-hexahydro diastereomers. Antiaggregatory, antilipidemic, and redox properties compared to those of the 4-substituted 2-hydroxytetronic acids” (J Med Chem, 1988).

Each structure is given as a SMILES string. A value given as a limit tells only on which side of the number the result lay.

Type in all cases: functional, organism-based
The species entered for experiment [1] is Homo sapiens. In words: Inhibition of arachidonic acid (AA) induced human platelet aggregation. Put shortly:
(§1)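 Human platelet-rich plasma from drug-free volunteers (no medication ≥10 days). Compounds prepared fresh in N2-deoxygenated 10 mM sodium phosphate/0.9% NaCl pH 7.4 (one in DMSO, final 0.14%), added 1 min before inducer: ADP 1–5 μM, AA 0.2–1 mM or U46619 0.3–0.5 μM. Turbidometric aggregometry; IC50 from light-transmittance amplitude at 6 min (ADP, secondary wave) or 4 min (AA, U46619); mean ± SEM over donors.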

For experiment [2], the species on record is Homo sapiens. In words: Inhibition of U-46,619 induced serotonin secretion. Put shortly:
(§2)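 Platelets in human platelet-rich plasma prelabeled with [14C]serotonin; dense-granule secretion read as released radioactivity. Compounds in deoxygenated 10 mM sodium phosphate/0.9% NaCl pH 7.4, given 1 min before ADP (1–5 μM), AA (0.2–1 mM) or U46619 (0.3–0.5 μM). Top drug levels 4000–5000 μM; mean ± SEM across donors.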

For experiment [3], the species on record is Homo sapiens. In words: Inhibition of arachidonic acid (AA) induced serotonin secretion. Put shortly: as §2
For experiment [4], the species on record is Homo sapiens. Briefly: Inhibition of adenosine diphosphate (ADP) induced human platelet aggregation. Put shortly:
as §1

The species named for experiment [5] is Homo sapiens. Briefly: Inhibition of adenosine diphosphate (ADP) induced serotonin secretion. Put shortly: as §2
For experiment [6], the species on record is Homo sapiens. In words: Inhibition of U-46,619 induced human platelet aggregation. Put shortly:
as §1

For experiment [7], the species on record is Homo sapiens. Briefly: Inhibition of U-46,619 induced serotonin secretion; c=No response. Put shortly: as §2

As to `O=C1C(O)=C(O)OC2CCCCC12` (configuration not stated), the IC50 – broadly, the concentration that inhibits the measured activity by half – in experiment [1] is over 4000 µM; in experiment [2], over 4000 µM; in experiment [3], over 4000 µM; in experiment [4] it was 447 µM; in experiment [5] it was 406 µM; in experiment [6] it was over 4000 µM.
With `O=C1C(O)=C(O)OC12CCCC2`, the IC50 in experiment [1], in experiment [2], in experiment [3], in experiment [4], in experiment [5] and in experiment [6] was over 4000 µM throughout.
As to `O=c1c(O)c(O)oc2ccc(-c3ccccc3)cc12`, the IC50 in experiment [1] came out at 253 µM; in experiment [2] it was 345 µM; in experiment [3] it was 407 µM; in experiment [4], 522 µM; in experiment [5], 450 µM; in experiment [6] it was 422 µM.
On to `O=C1C(O)=C(O)OC1c1ccc(Cl)cc1` (configuration not stated), for which the IC50 was over 4000 µM in experiment [1]; over 4000 µM in experiment [2]; over 4000 µM in experiment [3]; 1090 µM in experiment [4]; 1210 µM in experiment [5]; over 4000 µM in experiment [6].
Consider `O=C1C(O)=C(O)OC12CCCCC2`, for which the IC50 was over 4000 µM in experiment [1]; over 4000 µM in experiment [2]; over 4000 µM in experiment [3]; over 3300 µM in experiment [4]; over 3000 µM in experiment [5]; over 4000 µM in experiment [6].
Consider `CC(C)(C)c1cc2oc(O)c(O)c(=O)c2cc1O`, for which the IC50 in experiment [1] is over 4000 µM; in experiment [2], over 4000 µM; in experiment [3], over 4000 µM; in experiment [4] it was 1640 µM; in experiment [5], 2180 µM; in experiment [6] it was over 4000 µM.
`O=c1c(O)c(O)oc2ccc(Cl)cc12`: the IC50 in experiment [1] worked out at 780 µM; in experiment [3], 1130 µM; in experiment [4] it was 498 µM; in experiment [5] it was 513 µM; in experiment [6], 1400 µM.
As for `O=c1c(O)c(O)oc2ccc(O)cc12`, the IC50 is 3510 µM in experiment [1]; over 4000 µM in experiment [2]; 3410 µM in experiment [3]; 1420 µM in experiment [4]; 1520 µM in experiment [5]; over 4000 µM in experiment [6].
Regarding `O=c1c(O)c(O)oc2cc3c(cc12)OCO3`, the IC50 in experiment [1] is 3980 µM; in experiment [2], 744 µM; in experiment [3], 1550 µM; in experiment [4] it was 426 µM; in experiment [5], 389 µM; in experiment [6], 1110 µM.
Consider `O=c1c(O)c(O)oc2ccccc12`, for which the IC50 in experiment [1] amounted to 561 µM; in experiment [2], 3980 µM; in experiment [3], 925 µM; in experiment [4] it was 531 µM; in experiment [5], 472 µM; in experiment [6], 3410 µM.
For the compound `O=C1C(O)=C(O)OC2CCCC[C@H]12` (some centres not stated), the IC50 is over 4000 µM in experiment [1]; “Not Active” in experiment [7]; over 4000 µM in experiment [3]; 481 µM in experiment [4]; 492 µM in experiment [5]; 3090 µM in experiment [6].
Turning to `CC(=O)Oc1ccccc1C(=O)O` [ASPIRIN], the concentration for half-maximal inhibition (IC50) in experiment [1] is 89 µM; in experiment [3], 95 µM; in experiment [4], 59 µM; in experiment [5], 50 µM.
On the same counts, the results for `COc1ccc2c(c1)c(CC(=O)O)c(C)n2C(=O)c1ccc(Cl)cc1` [INDOMETHACIN] are 1 µM, 1 µM, 0.8 µM and 0.7 µM.
As for `CC(C)(Oc1ccc(Cl)cc1)C(=O)O` [CLOFIBRIC ACID], the IC50 in experiment [1] was over 3200 µM; in experiment [2], 3080 µM; in experiment [3] it was over 3500 µM; in experiment [6] it was over 4000 µM.
